High-throughput results (PubChem)
IDH1 R132H inh: inhibitors of human IDH1 R132H. 70,000 tested, 0.18% active. AID 624101. O75874. IDH1 R132H reductase, diaphorase/resazurin fluorescence, 60 min. inhibition, % at 10 µM; in the data active = inhibition above about 34%; inconclusive = no clear call, values can overlap the other calls; inactive = below about 11%;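 note: 0% = DMSO and 100% = no enzyme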
KDM4C inh: inhibitors of human demethylase GASC-1 KDM4C; 96,000 tested, 0.15% active; inhibition, % at 12.5 µM; Q9H3R0; GST-KDM4C 2-372, H3K9me3 peptide, LANCE TR-FRET; AID 720574;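 active = mean replicate inhibition above about 25%, with at least 55% of replicates also reaching it, limit read from the data, passing the limit was not always enough; inconclusive = only one of those two conditions met; inactive = neither condition met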
Target sequence (Q9H3R0 2-372 limits assumed): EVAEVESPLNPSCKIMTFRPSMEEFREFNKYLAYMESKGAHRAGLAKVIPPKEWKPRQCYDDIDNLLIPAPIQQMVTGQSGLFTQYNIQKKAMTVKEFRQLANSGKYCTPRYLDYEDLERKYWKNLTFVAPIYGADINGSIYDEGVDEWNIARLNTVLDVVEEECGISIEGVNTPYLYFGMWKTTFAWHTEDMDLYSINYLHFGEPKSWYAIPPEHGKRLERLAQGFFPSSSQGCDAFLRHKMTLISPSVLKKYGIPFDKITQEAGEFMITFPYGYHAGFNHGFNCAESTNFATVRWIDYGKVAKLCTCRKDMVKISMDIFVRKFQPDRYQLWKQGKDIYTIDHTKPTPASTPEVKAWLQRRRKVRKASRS
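Material: GST-tagged GASC-1 (JMJD2C) catalytic fragment, aa 2-372 / Quantity: enzyme final amount 10 nM / Medium: HEPES buffer, pH 7.5, plus ascorbate / Doses: one test concentration per compound / Incubation: 30 min reaction, 60 min detection, RT / Measured by: LANCE TR-FRET / Read-out: inhibition from TR-FRET ratio decrease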
T cruzi growth-1: blocks T. cruzi growth in NIH3T3 culture; T. cruzi beta-gal in NIH3T3, GalScreen luminescence, 90 h; inhibition, % at 8.34 µM; 77,000 tested, 5.9% active; AID 624255;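 active = mean inhibition above about 93%, with at least 55% of replicates each passing it, limit read from the data, passing the limit was not always enough; inconclusive = only one of those two conditions holds; inactive = neither condition holds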
T cruzi growth-2: inhibitors of T. cruzi proliferation; inhibition, % at 8.35 µM; T. cruzi beta-gal in NIH3T3, GalScreen luminescence, 90 h; shares compounds with T cruzi growth-1; 5,600 tested, 72% active; AID 651739;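 active = mean replicate inhibition above about 95% and at least 55% of replicates individually reaching it, limit read from the data; inconclusive = only one of the two criteria is met; inactive = neither criterion is met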
T cruzi growth-3: blocks T. cruzi growth in NIH3T3 host cells; shares compounds with T cruzi growth-1; T. cruzi beta-gal in NIH3T3, GalScreen luminescence, 90 h; inhibition, % at 2.09 µM; 5,600 tested, 21% active;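 active = mean inhibition above about 95%, with at least 55% of replicates also reaching it, limit read from the data; inconclusive = meets just one of the two conditions; inactive = meets neither condition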;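 note: plate controls were neutral control median for no effect and positive control median for full effect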
3T3 cytotox: NIH/3T3 (mouse) viability loss. shares compounds with T cruzi growth-1. cytotoxicity (signal decrease), % at 8.35 µM. 5,600 tested, 14% active. NIH/3T3 viability, CellTiter-Glo ATP luminescence, 90 h. AID 651742;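 active = mean signal decrease across replicates above about 35% based on untreated-well scatter, with enough replicates individually passing, limit read from the data; inconclusive = no rule stated though some were filed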;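 note: 0% = median of neutral control wells and 100% = median of positive control wells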
NIH3T3 tox 2: kills mouse NIH/3T3 fibroblasts | AID 651744 | 5,600 tested, 56% active | NIH/3T3 viability, CellTiter-Glo ATP luminescence, 90 h | shares compounds with T cruzi growth-1 | inhibition, % at 24.9 µM;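 active = mean loss of cell viability signal at or above a set limit, and enough replicates individually reaching it; inconclusive = meets only the mean limit or only the replicate share; inactive = meets neither condition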;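 note: 0% = median of neutral control wells and 100% = median of positive control wells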
Active calls of the source: *; ? = inconclusive; · = not tested or not shown. The sample as a whole holds a higher share of hits than the screen did.

SMILES | IDH1 R132H inh | KDM4C inh | T cruzi growth-1 | T cruzi growth-2 | T cruzi growth-3 | 3T3 cytotox | NIH3T3 tox 2
C[C@H](CO)N1C[C@H](C)[C@@H](CN(C)Cc2ccc(Cl)c(Cl)c2)Oc2ccc(N(C)C)cc2CC1=O | 0 | -1 | 108* | 107* | 94 | 10 | 103*
C[C@@H]1CCCCO[C@@H](CN(C)C(=O)Nc2ccc(C(F)(F)F)cc2)[C@H](C)CN([C@H](C)CO)C(=O)c2cc(NC(=O)Nc3ccc(F)cc3)ccc2O1 | -1 | -1 | 95 | · | · | · | ·
CNC[C@@H]1Oc2ncc(C#CC3CCCC3)cc2C(=O)N([C@@H](C)CO)C[C@@H]1C | 0 | -1 | 96 | · | · | · | ·
Cc1ccc(S(=O)(=O)N(C)C[C@H]2OCCCC[C@H](C)Oc3ccc(NS(=O)(=O)c4ccc(Cl)cc4)cc3C(=O)N([C@H](C)CO)C[C@H]2C)cc1 | 0 | 2 | 108* | 97* | 109* | -23 | ?
CC(=O)N(C)C[C@@H]1Oc2cc(C#CCC3CCCC3)ccc2S(=O)(=O)N([C@@H](C)CO)C[C@@H]1C | -1 | 0 | 21 | · | · | · | ·
CCCC#Cc1ccc2c(c1)O[C@@H](CN(C)Cc1ccc3c(c1)OCO3)[C@H](C)CN([C@H](C)CO)S2(=O)=O | -6 | 2 | 101* | ? | 104* | 59* | 103*
Cc1ccc(C)c(NC(=O)CCn2cnc3ccccc3c2=O)c1 | 0 | · | · | · | · | · | ·
O=C(Cn1nc(-c2cccc([N+](=O)[O-])c2)c2ccccc2c1=O)Nc1cccc(Cl)c1 | 0 | · | · | · | · | · | ·
COc1ccc(C(C)C(=O)c2ccc(O)cc2O)cc1O (centres undefined) | -1 | · | · | · | · | · | ·
O=S(=O)(c1ccc(F)cc1)N1CCCCN2[C@H](C1)[C@@H](c1ccc(-c3ccccc3)cc1)[C@@H]2CO | · | 1 | 103* | 108* | 74 | 13 | 62*
CO[C@@H]1CN(C)C(=O)c2cc(NC(=O)C3CC3)ccc2OC[C@@H](C)N(Cc2cccc(F)c2)C[C@@H]1C | 0 | 2 | 63 | · | · | · | ·
C[C@@H]1CN([C@H](C)CO)C(=O)c2cccc(NC(=O)Nc3ccc(C(F)(F)F)cc3)c2O[C@@H]1CN(C)S(=O)(=O)c1cccs1 | 1 | -3 | 93* | 99* | 46 | 20 | 105*
OC[C@@H]1[C@H](c2ccc(C#CC3(O)CCCC3)cc2)[C@H]2CN(Cc3cccnc3)CCCCN12 | · | 2 | 120* | 107* | 92 | 31 | 32*
Cc1ccc2c(c1O)C(=O)c1ccc(O[C@@H]3O[C@H](CO[C@@H]4OC[C@@H](O)[C@H](O)[C@H]4O)[C@@H](O)[C@H](O)[C@H]3O)cc1C2=O | 0 | · | · | · | · | · | ·
O=C(CN1CCOCC1)N1CCCCN2[C@H](CO)[C@H](c3ccc(/C=C/c4ccccc4)cc3)[C@@H]2C1 | · | -2 | 106* | 108* | 86 | 40* | 41*
O=C(Cn1ccc([N+](=O)[O-])n1)Nc1cc(F)ccc1F | 0 | · | · | · | · | · | ·
CCCC#Cc1ccc([C@@H]2[C@@H](C#N)N(C(=O)C3CCC3)[C@@H]2CO)cc1 | · | 0 | 99* | 99* | 28 | 30 | 33*
COCC#Cc1ccc2c(c1)O[C@@H](CN(C)S(=O)(=O)c1ccc(F)cc1)[C@@H](C)CN([C@@H](C)CO)S2(=O)=O | -4 | -3 | 84 | · | · | · | ·
COc1ccccc1NC(=O)N1CCCCN2[C@H](CO)[C@@H](c3ccc(C#Cc4ccccc4)cc3)[C@@H]2C1 | · | -1 | 49 | · | · | · | ·
C[C@@H]1CN([C@@H](C)CO)C(=O)c2cc(NS(=O)(=O)c3ccc(Cl)cc3)ccc2O[C@H]1CN(C)Cc1ccc(C(=O)Nc2ccccc2N)cc1 | · | 5 | 69 | · | · | · | ·
O=C(COc1ccccc1Cl)Nc1ccc([N+](=O)[O-])cc1O | 0 | · | · | · | · | · | ·
C[C@@H]1CCCCO[C@H](CN(C)Cc2ccc(Cl)c(Cl)c2)[C@H](C)CN([C@@H](C)CO)C(=O)c2cc(NC(=O)Nc3ccccc3)ccc2O1 | 1 | -3 | 76 | · | · | · | ·
C/C=C/c1ccc([C@@H]2[C@@H](C#N)N(c3ncc(CC)s3)[C@H]2CO)cc1 | · | -2 | 102* | 96* | 17 | 2 | 53*
CC(C)CC#Cc1ccc2c(c1)O[C@@H](CN(C)Cc1cncnc1)[C@@H](C)CN([C@@H](C)CO)S2(=O)=O | 1 | 0 | 70 | · | · | · | ·
O=C(Nc1ccc(F)cc1)Nc1ccc2c(c1)[C@@H]1C[C@@H](CC(=O)N3CCCCC3)O[C@H](CO)[C@@H]1O2 | 0 | -2 | 73 | · | · | · | ·
SMILES | IDH1 R132H inh | KDM4C inh | T cruzi growth-1 | T cruzi growth-2 | T cruzi growth-3 | 3T3 cytotox | NIH3T3 tox 2
C[C@H](CO)N1C[C@H](C)[C@H](CN(C)Cc2ccc3c(c2)OCO3)Oc2c(NC(=O)c3ccncc3)cccc2C1=O | 1 | 0 | 97* | 85 | 78 | 3 | 16
C[C@@H]1CN([C@H](C)CO)C(=O)c2cc(NC(=O)Nc3cccc4ccccc34)ccc2O[C@@H](C)CCCCO[C@H]1CN(C)C(=O)Nc1ccc(C(F)(F)F)cc1 | · | -1 | 89 | · | · | · | ·
CO[C@H]1CN(C)C(=O)c2ccc(NC(=O)NC(C)C)cc2OC[C@@H](C)N(Cc2ccccn2)C[C@@H]1C | 0 | 2 | 100* | 60 | -42 | 15 | 7
Cc1cc(CNC(=S)Nc2cccc([N+](=O)[O-])c2)nn1C | 0 | · | · | · | · | · | ·
C[C@H](O)C#Cc1ccc2c(c1)O[C@@H](CN(C)Cc1ccccn1)[C@@H](C)CN([C@H](C)CO)S2(=O)=O | · | 0 | 0 | · | · | · | ·
COc1cccc(C#Cc2cnc3c(c2)C(=O)N([C@H](C)CO)C[C@@H](C)[C@H](CN(C)C(=O)C2CCCCC2)O3)c1 | -4 | -3 | 98 | · | · | · | ·
COc1ccccc1C#Cc1ccc([C@H]2[C@H](CO)N3CCCCN(C(=O)C4CC4)C[C@@H]23)cc1 | · | · | 106* | 109* | 76 | 28 | 104*
